Assay results published in ChEMBL document CHEMBL3244213, “Synthesis of angiotensin II antagonists by incorporating alpha-methylalanine or O-methylthreonine residues in angiotension II analogues” (J Med Chem, 1977).
Active and inactive are the calls of the source. No cut-off for these calls is given here. Non-standard residues stand in square brackets, D forms with d. Residues, ends and D or L forms follow the SMILES beside them. Sar = CNCC(=O)O

Tests used:
Rattus norvegicus [1] = assay: In vivo agonist activity at angiotensin 2 receptor in ganglion-blocked vagotomized rat assessed as rise in blood pressure at 250 ng/kg/min compound infused for 3 mins; assay type: functional
[2] = Retardation factor of the compound using n-BuOH-pyridine-water at ratio of 10:2:5 as solvent system by thin layer chromatography; assay type: physicochemical; conditions: buffer
Oryctolagus cuniculus [3] = species: Oryctolagus cuniculus; assay: Non-competitive antagonist at angiotensin 2 receptor in rabbit aorta assessed as inhibition of angiotensin-2 induced myotropic activity at > 1 uM/L; assay type: tissue-based
Rattus norvegicus [4] = assay: In vivo agonist activity at angiotensin 2 receptor in ganglion-blocked vagotomized rat assessed as rise in blood pressure at 250 ng/kg/min compound infused for 10 mins; assay type: functional
[5] = Retardation factor of the compound using n-BuOH-pyridine-water at ratio of 65:35:65 as solvent system by thin layer chromatography; assay type: physicochemical; conditions: buffer
Rattus norvegicus [6] = assay: In vivo non-competitive antagonist activity at angiotensin 2 receptor in ganglion-blocked vagotomized rat assessed as angiotensin-2 dose ratio at 250 ng/kg/min administered as an infusion; assay type: functional
Procedure, shortened: (§1)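 Vagotomized, ganglion-blocked rats infused with analogue at 125 or 250 ng/kg/min; antagonism of angiotensin II pressor response expressed as dose ratio.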

Oryctolagus cuniculus [7] = species: Oryctolagus cuniculus; assay: Antagonist at angiotensin 2 receptor in rabbit aorta assessed as duration of action at 1 uM/L treated for 5 mins after angiotensin-2 challenge
Procedure, shortened: (§2)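 Spirally cut rabbit aortic strips challenged with a standard 10^-9 M/L angiotensin II dose, then incubated with 10^-6 M/L analogue for 5 min; analogue washed out of the bath and angiotensin II response retested at 5, 30, 60, 120 and 180 min.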

[8] = Competitive antagonist at angiotensin 2 receptor in rabbit aorta assessed as rightward shift in angiotensin-2 dose response curve for myotropic activity; assay type: tissue-based, Oryctolagus cuniculus
Rattus norvegicus [9] = assay: In vivo agonist activity at angiotensin 2 receptor in ganglion-blocked vagotomized rat assessed as rise in blood pressure at 125 ng/kg/min compound infused for 10 mins; assay type: functional
Rattus norvegicus [10] = assay: In vivo agonist activity at angiotensin 2 receptor in ganglion-blocked vagotomized rat assessed as rise in blood pressure at 125 ng/kg/min compound infused for 3 mins; assay type: functional
[11] = Retardation factor of the compound using n-BuOH-pyridine-water at ratio of 65:35:35 as solvent system by thin layer chromatography; assay type: physicochemical; conditions: buffer
Rattus norvegicus [12] = assay: In vivo agonist activity at angiotensin 2 receptor in ganglion-blocked vagotomized rat assessed as rise in blood pressure at 250 ng/kg/min compound infused for 30 mins; assay type: functional
Procedure, shortened: (§3)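 Vagotomized, ganglion-blocked rats given analogue by infusion (standard rate 250 ng/kg/min, some at 125 ng/kg/min); initial blood pressure rise recorded in mmHg over the 30-min infusion period.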

Rattus norvegicus [13] = assay: In vivo agonist activity at angiotensin 2 receptor in ganglion-blocked vagotomized rat assessed as rise in blood pressure at 125 ng/kg/min compound infused for 30 mins; assay type: functional; procedure, shortened: as §3
Oryctolagus cuniculus [14] = species: Oryctolagus cuniculus; assay: Agonist activity at angiotensin 2 receptor in rabbit aorta assessed as myotropic activity up to 1 uM/L relative to angiotensin-2; assay type: tissue-based
Procedure, shortened: (§4)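 Spirally cut isolated rabbit aortic strips; contractile (myotropic) activity of each analogue tested up to a maximum dose level of 10^-6 M/L.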

Rattus norvegicus [15] = assay: In vivo non-competitive antagonist activity at angiotensin 2 receptor in ganglion-blocked vagotomized rat assessed as angiotensin-2 dose ratio at 125 ng/kg/min administered as an infusion; assay type: functional; procedure, shortened: as §1
Rattus norvegicus [16] = assay: In vivo agonist activity at angiotensin 2 receptor in ganglion-blocked vagotomized rat assessed as pressor activity administered as single bolus dose relative to angiotensin-2; assay type: functional
Procedure, shortened: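 Vagotomized, ganglion-blocked rats; analogue given as a single injection and pressor response expressed as percent of angiotensin II ([Asp1,Ile5]angiotensin II = 100).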

[17] = Retardation factor of the compound using n-BuOH-AcOH-water at ratio of 4:1:5 as solvent system by thin layer chromatography; assay type: physicochemical; conditions: buffer
[18] = Retardation factor of the compound using n-BuOH-AcOEt-AcOH-water at ratio of 1:1:1:1 as solvent system by thin layer chromatography; assay type: physicochemical; conditions: buffer
[19] = Retardation factor of the compound using n-PrOH-water at ratio of 2:1 as solvent system by thin layer chromatography; assay type: physicochemical; conditions: buffer
[20] = Retardation factor of the compound using n-BuOH-AcOH-water-pyridine at ratio of 30:6:24:20 as solvent system by thin layer chromatography; assay type: physicochemical; conditions: buffer
Felis catus [21] = species: Felis catus; assay: Agonist activity at angiotensin 2 receptor in cat adrenal medulla assessed as secretory activity relative to angiotensin-2; assay type: tissue-based
Oryctolagus cuniculus [22] = species: Oryctolagus cuniculus; assay: Agonist activity at angiotensin 2 receptor in rabbit aorta assessed as myotropic activity relative to angiotensin-2; assay type: tissue-based; procedure, shortened: as §4
Felis catus [23] = species: Felis catus; assay: Agonist activity at angiotensin 2 receptor in cat adrenal cortex assessed as secretory activity relative to angiotensin-2; assay type: tissue-based
[24] = Retardation factor of the compound using n-BuOH-AcOH-water at ratio of 4:1:1 as solvent system by thin layer chromatography; assay type: physicochemical; conditions: buffer
Oryctolagus cuniculus [25] = species: Oryctolagus cuniculus; assay: Reversal antagonistic activity at angiotensin 2 receptor in rabbit aorta assessed as inhibition of angiotensin-2 induced myotropic activity at 1 uM/L measured at 1 hr following drug wash-out; assay type: tissue-based; procedure, shortened: as §2

Row | Structure (SMILES) | Activity (Rattus norvegicus [1]) [mmHg] | Rf [2] | inhibition (Oryctolagus cuniculus [3]) | Activity (Rattus norvegicus [4]) [mmHg] | Rf [5] | Ratio (Rattus norvegicus [6]) | TIME (Oryctolagus cuniculus [7]) [h] | pA2 [8] | Activity (Rattus norvegicus [10]) [mmHg] | Rf [11] | Activity (Rattus norvegicus [12]) [mmHg] | Activity (Rattus norvegicus [13]) [mmHg] | Activity (Oryctolagus cuniculus [14]) [%] | Ratio (Rattus norvegicus [15]) | Activity (Rattus norvegicus [16]) [%] | Rf [17] | Rf [20] | further results
1 | CC[C@H](C)[C@H](NC(=O)[C@@H]1CCCN1C(=O)[C@H](Cc1c[nH]cn1)NC(=O)[C@@H](NC(=O)[C@H](Cc1ccc(O)cc1)NC(=O)[C@@H](NC(=O)[C@H](CCCN=C(N)N)NC(=O)CNC)C(C)C)[C@@H](C)OC)C(=O)O (H-[Sar]RVYT(Me)HPI-OH) | 19 | 0.08 | Active | 18.83 | 0.25 | 50 | 2 | 9.5 | 11 | 0.25 | 18.5 | 19.8 | 0.1 | 24.15 | 1.01 | 0.35 | – | Activity (Rattus norvegicus [9]): 16.82 mmHg
2 | CC[C@H](C)[C@H](NC(=O)[C@H](Cc1ccc(O)cc1)NC(=O)[C@@H](NC(=O)CN(C)C(=O)CNC)C(C)C)C(=O)N[C@@H](Cc1c[nH]cn1)C(=O)N1CCC[C@H]1C(=O)N[C@H](C(=O)O)[C@@H](C)O (H-[Sar][Sar]VYIHPT-OH) | 3.16 | 0.24 | Active | 7 | – | 1.93 | 3 | 8.78 | – | 0.43 | 11.66 | – | 0 | – | 0 | 0.46 | 0.63 | Rf [18]: 0.75; Rf [19]: 0.76
3 | CC[C@H](C)[C@H](NC(=O)[C@H](Cc1ccc(O)cc1)NC(=O)[C@@H](NC(=O)[C@H](CCCN=C(N)N)NC(=O)CNC)C(C)C)C(=O)N[C@@H](Cc1c[nH]cn1)C(=O)N1CCC[C@H]1C(=O)N[C@@H](C)C(=O)O | 15.11 | – | Active | 16.88 | – | 7.92 | 2 | 8.61 | – | – | 17.44 | – | 0.5 | – | – | – | – | –
4 | CC[C@H](C)[C@H](NC(=O)[C@H](Cc1ccc(O)cc1)NC(=O)[C@@H](NC(=O)[C@H](CCCN=C(N)N)NC(=O)CNC)C(C)C)C(=O)N[C@@H](Cc1c[nH]cn1)C(=O)N1CCC[C@H]1C(=O)N[C@H](C(=O)O)[C@@H](C)O (H-[Sar]RVYIHPT-OH) | 9.46 | – | Active | 9.66 | – | 26.91 | 2 | 8.79 | – | – | 9.2 | – | 0.5 | – | 0.6 | – | – | Activity (Felis catus [21]): 0.1%; Activity (Oryctolagus cuniculus [22]): 0.5%; Activity (Felis catus [23]): 1%
5 | CC[C@H](C)[C@H](NC(=O)[C@H](Cc1ccc(O)cc1)NC(=O)[C@@H](NC(=O)[C@H](CCCNC(=N)N)NC(=O)CNC)C(C)C)C(=O)N[C@@H](Cc1cnc[nH]1)C(=O)N1CCC[C@H]1C(=O)NC(C)(C)C(=O)O | 11 | – | Active | 13.16 | 0.22 | 19.76 | 2 | 8.7 | – | 0.26 | 16.6 | – | 0 | – | 0.52 | 0.46 | 0.62 | Rf [24]: 0.5
6 | CC[C@H](C)[C@H](NC(=O)[C@H](Cc1ccc(O)cc1)NC(=O)[C@@H](NC(=O)[C@H](CCCNC(=N)N)NC(=O)CNC)C(C)C)C(=O)N[C@@H](Cc1cnc[nH]1)C(=O)N1CCC[C@H]1C(=O)N[C@H](C(=O)O)[C@@H](C)OC | 13.82 | – | Active | 15.88 | – | 62.52 | 2 | 8.76 | 5.25 | – | 15.06 | 8.75 | 0.5 | 11.65 | 0.48 | – | – | –
7 | CC[C@H](C)[C@H](NC(=O)[C@@H]1CCCN1C(=O)[C@H](Cc1c[nH]cn1)NC(=O)[C@@H](NC(=O)[C@H](Cc1ccc(O)cc1)NC(=O)[C@@H](NC(=O)[C@H](CCCN=C(N)N)NC(=O)CNC)C(C)C)[C@@H](C)CC)C(=O)O | 17.81 | – | Active | 18.27 | – | 27.79 | 2 | 9.17 | – | – | 14.81 | – | 1 | – | 1 | – | – | –
8 | CNCC(=O)N[C@@H](CCCNC(=N)N)C(=O)N[C@H](C(=O)N[C@@H](Cc1ccc(O)cc1)C(=O)N[C@H](C(=O)N[C@@H](Cc1cnc[nH]1)C(=O)N1CCC[C@H]1C(=O)N[C@H](C(=O)O)[C@@H](C)OC)[C@@H](C)OC)C(C)C | – | – | Active | – | – | – | 2 | 9.5 | 8.33 | 0.18 | – | 14.5 | 0 | 32.73 | 0.46 | 0.28 | 0.47 | Activity (Rattus norvegicus [9]): 13 mmHg
9 | CC[C@H](C)[C@H](NC(=O)[C@H](Cc1ccc(O)cc1)NC(=O)[C@@H](NC(=O)[C@H](CCCNC(=N)N)NC(=O)C(C)(C)N)C(C)C)C(=O)N[C@@H](Cc1cnc[nH]1)C(=O)N1CCC[C@H]1C(=O)NC(C)(C)C(=O)O | 5.16 | 0.26 | Active | 8.5 | 0.43 | 3.4 | 1 | 7.22 | – | 0.41 | 14.33 | – | 0 | – | 0.24 | 0.47 | 0.64 | inhibition (Oryctolagus cuniculus [25]): Active; Rf [19]: 0.83
